In brackets after ≈: the same amount, converted by molar mass.
Experiments:
Prevotella denticola = assay: Antimicrobial activity against Prevotella denticola under anaerobic conditions after 44 hrs by CLSI-M11-47 protocol based agar dilution method; format: functional
Summary of the method: (§1)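 Clinical isolates were stored at −70°C in 20% skim milk and identified phenotypically or by partial 16S rRNA sequencing. Each strain was subcultured twice from frozen stock. Cell paste from 48-h cultures was suspended in brucella broth to a 0.5 McFarland standard. About 10^5 CFU per spot were applied by Steers replicator to agar dilution plates prepared on the day of testing. Plates were incubated 44 h at 37°C in an anaerobic chamber. MIC was taken as the lowest concentration giving complete inhibition or marked reduction of growth versus the drug-free control.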

Lacticaseibacillus casei = assay: Antimicrobial activity against Lactobacillus casei under anaerobic conditions after 44 hrs by CLSI-M11-47 protocol based agar dilution method; format: functional; summary of the method: as §1
Actinomyces turicensis = assay: Antimicrobial activity against Actinomyces turicensis under anaerobic conditions after 44 hrs by CLSI-M11-47 protocol based agar dilution method; format: functional; conditions: Schaalia turicensis
Summary of the method: (§2)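 Reference agar dilution per CLSI M11-A7 with plates made on test day. Clinical isolates were stored at −70°C in 20% skim milk, subcultured twice, and 48-h cell paste was suspended in brucella broth to 0.5 McFarland. About 10^5 CFU/spot was applied with a Steers replicator. Plates were incubated 44 h at 37°C anaerobically. MIC was the lowest concentration giving complete inhibition or marked growth reduction versus the drug-free control.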

Prevotella tannerae = assay: Antimicrobial activity against Prevotella tannerae under anaerobic conditions after 44 hrs by CLSI-M11-47 protocol based agar dilution method; format: functional; conditions: Alloprevotella tannerae; summary of the method: as §1
Eubacterium limosum = assay: Antimicrobial activity against Eubacterium limosum under anaerobic conditions after 44 hrs by CLSI-M11-47 protocol based agar dilution method; format: functional; summary of the method: as §2
Gemella morbillorum = assay: Antimicrobial activity against Gemella morbillorum under anaerobic conditions after 44 hrs by CLSI-M11-47 protocol based agar dilution method; format: functional; summary of the method: as §1
Parvimonas micra = assay: Antimicrobial activity against Parvimonas micra under anaerobic conditions after 44 hrs by CLSI-M11-47 protocol based agar dilution method; format: functional; summary of the method: as §1
[1] = system: Peptostreptococcus anaerobius; assay: Antimicrobial activity against Peptostreptococcus anaerobius under anaerobic conditions after 44 hrs by CLSI-M11-47 protocol based agar dilution method; format: functional; summary of the method: as §1
[2] = system: Porphyromonas asaccharolytica; assay: Antimicrobial activity against Porphyromonas asaccharolyticus under anaerobic conditions after 44 hrs by CLSI-M11-47 protocol based agar dilution method; format: functional; summary of the method: as §1
Prevotella corporis = assay: Antimicrobial activity against Prevotella corporis under anaerobic conditions after 44 hrs by CLSI-M11-47 protocol based agar dilution method; format: functional; summary of the method: as §1
Bacteroides fragilis [3] = assay: Antimicrobial activity against Bacteroides fragilis spp. under anaerobic conditions after 44 hrs by CLSI-M11-47 protocol based agar dilution method; format: functional; summary of the method: as §2
[4] = system: Enterocloster clostridioformis; assay: Antimicrobial activity against Clostridium clostridioforme under anaerobic conditions after 44 hrs by CLSI-M11-47 protocol based agar dilution method; format: functional; summary of the method: as §2
[5] = system: Bacteroides thetaiotaomicron; assay: Antimicrobial activity against Bacteroides thetaiotaomicron under anaerobic conditions after 44 hrs by CLSI-M11-47 protocol based agar dilution method; format: functional; summary of the method: as §2
Slackia exigua = assay: Antimicrobial activity against Slackia exigua under anaerobic conditions after 44 hrs by CLSI-M11-47 protocol based agar dilution method; format: functional; summary of the method: as §1
[6] = system: Fusobacterium necrophorum; assay: Antimicrobial activity against Fusobacterium necrophorum under anaerobic conditions after 44 hrs by CLSI-M11-47 protocol based agar dilution method; format: functional; summary of the method: as §2
Bacteroides fragilis [7] = assay: Antimicrobial activity against Bacteroides fragilis under anaerobic conditions after 44 hrs by CLSI-M11-47 protocol based agar dilution method; format: functional; summary of the method: as §2
[8] = system: Parabacteroides distasonis; assay: Antimicrobial activity against Bacteroides distasonis under anaerobic conditions after 44 hrs by CLSI-M11-47 protocol based agar dilution method; format: functional; summary of the method: as §2
Hoylesella loescheii = assay: Antimicrobial activity against Prevotella loescheii under anaerobic conditions after 44 hrs by CLSI-M11-47 protocol based agar dilution method; format: functional; summary of the method: as §1
Cutibacterium acnes = assay: Antimicrobial activity against Propionibacterium acnes under anaerobic conditions after 44 hrs by CLSI-M11-47 protocol based agar dilution method; format: functional; summary of the method: as §1
Actinomyces israelii = assay: Antimicrobial activity against Actinomyces israelii under anaerobic conditions after 44 hrs by CLSI-M11-47 protocol based agar dilution method; format: functional; summary of the method: as §2
Anaerococcus vaginalis = assay: Antimicrobial activity against Anaerococcus vaginalis under anaerobic conditions after 44 hrs by CLSI-M11-47 protocol based agar dilution method; format: functional; summary of the method: as §2
[9] = system: Actinomyces neuii subsp. anitratus; assay: Antimicrobial activity against Actinomyces neuii subsp. anitratus under anaerobic conditions after 44 hrs by CLSI-M11-47 protocol based agar dilution method; format: functional, Winkia neuii subsp. anitrata; conditions: Winkia neuii; summary of the method: as §2
Veillonella = assay: Antimicrobial activity against Veillonella spp. under anaerobic conditions after 44 hrs by CLSI-M11-47 protocol based agar dilution method; format: functional; summary of the method: as §1
Porphyromonas somerae = assay: Antimicrobial activity against Porphyromonas somerae under anaerobic conditions after 44 hrs by CLSI-M11-47 protocol based agar dilution method; format: functional; summary of the method: as §1
Anaerococcus octavius = assay: Antimicrobial activity against Anaerococcus octavius under anaerobic conditions after 44 hrs by CLSI-M11-47 protocol based agar dilution method; format: functional; summary of the method: as §2
Mogibacterium timidum = assay: Antimicrobial activity against Mogibacterium timidum under anaerobic conditions after 44 hrs by CLSI-M11-47 protocol based agar dilution method; format: functional; summary of the method: as §1
[Clostridium] innocuum = Antimicrobial activity against Clostridium […] under anaerobic conditions after 44 hrs by CLSI-M11-47 protocol based agar dilution method; format: functional; summary of the method: as §2
Propionibacterium avidum = assay: Antimicrobial activity against Propionibacterium avidum under anaerobic conditions after 44 hrs by CLSI-M11-47 protocol based agar dilution method; format: functional; conditions: Cutibacterium avidum; summary of the method: as §1
Gemella sanguinis = assay: Antimicrobial activity against Gemella sanguinis under anaerobic conditions after 44 hrs by CLSI-M11-47 protocol based agar dilution method; format: functional; summary of the method: as §1
Bacteroides uniformis = assay: Antimicrobial activity against Bacteroides uniformis under anaerobic conditions after 44 hrs by CLSI-M11-47 protocol based agar dilution method; format: functional; summary of the method: as §2
Clostridium subterminale = assay: Antimicrobial activity against Clostridium subterminale under anaerobic conditions after 44 hrs by CLSI-M11-47 protocol based agar dilution method; format: functional; summary of the method: as §2
Clostridium hathewayi = assay: Antimicrobial activity against Clostridium hathewayi under anaerobic conditions after 44 hrs by CLSI-M11-47 protocol based agar dilution method; format: functional; conditions: Hungatella hathewayi; summary of the method: as §2

Q: For `Cc1ncc([N+](=O)[O-])n1CCO` [METRONIDAZOLE], which MIC50 (Prevotella denticola) is on record?
A: 0.5 µg/mL (≈ 2.92 µM)

Q: And the MIC90 (Prevotella denticola)?
A: 2 µg/mL (≈ 11.7 µM)

Q: What about the MIC50 (Lacticaseibacillus casei) of the same compound?
A: > 64 µg/mL

Q: And the MIC90 (Lacticaseibacillus casei)?
A: > 64 µg/mL

Q: What about the MIC50 (Actinomyces turicensis) of the same compound?
A: > 32 µg/mL

Q: What about the MIC90 (Actinomyces turicensis) of the same compound?
A: > 32 µg/mL

Q: What about the MIC50 (Prevotella tannerae) of the same compound?
A: 0.5 µg/mL (≈ 2.92 µM)

Q: What about the MIC90 (Prevotella tannerae) of the same compound?
A: 2 µg/mL (≈ 11.7 µM)

Q: What about the MIC50 (Eubacterium limosum) of the same compound?
A: 0.5 µg/mL (≈ 2.92 µM)

Q: And the MIC90 (Eubacterium limosum)?
A: 1 µg/mL (≈ 5.84 µM)

Q: What about the MIC50 (Gemella morbillorum) of the same compound?
A: 1 µg/mL (≈ 5.84 µM)

Q: And the MIC90 (Gemella morbillorum)?
A: 4 µg/mL (≈ 23.4 µM)

Q: And the MIC50 (Parvimonas micra)?
A: 0.25 µg/mL (≈ 1.46 µM)

Q: And the MIC90 (Parvimonas micra)?
A: 0.25 µg/mL (≈ 1.46 µM)

Q: And the MIC50 [1]?
A: 0.5 µg/mL (≈ 2.92 µM)

Q: What about the MIC90 [1] of the same compound?
A: 1 µg/mL (≈ 5.84 µM)

Q: And the MIC50 [2]?
A: 0.06 µg/mL (≈ 0.351 µM)

Q: What about the MIC90 [2] of the same compound?
A: 0.125 µg/mL (≈ 0.73 µM)

Q: What about the MIC50 (Prevotella corporis) of the same compound?
A: 0.5 µg/mL (≈ 2.92 µM)

Q: What about the MIC90 (Prevotella corporis) of the same compound?
A: 2 µg/mL (≈ 11.7 µM)

Q: What about the MIC50 (Bacteroides fragilis [3]) of the same compound?
A: 1 µg/mL (≈ 5.84 µM)

Q: What about the MIC90 (Bacteroides fragilis [3]) of the same compound?
A: 2 µg/mL (≈ 11.7 µM)

Q: What about the MIC50 [4] of the same compound?
A: 0.06 µg/mL (≈ 0.351 µM)

Q: And the MIC90 [4]?
A: 0.25 µg/mL (≈ 1.46 µM)

Q: What about the MIC50 [5] of the same compound?
A: 1 µg/mL (≈ 5.84 µM)

Q: What about the MIC90 [5] of the same compound?
A: 1 µg/mL (≈ 5.84 µM)

Q: What about the MIC50 (Slackia exigua) of the same compound?
A: 0.5 µg/mL (≈ 2.92 µM)

Q: What about the MIC90 (Slackia exigua) of the same compound?
A: 1 µg/mL (≈ 5.84 µM)

Q: And the MIC50 [6]?
A: 0.125 µg/mL (≈ 0.73 µM)

Q: And the MIC90 [6]?
A: 0.25 µg/mL (≈ 1.46 µM)

Q: And the MIC50 (Bacteroides fragilis [7])?
A: 1 µg/mL (≈ 5.84 µM)

Q: And the MIC90 (Bacteroides fragilis [7])?
A: 2 µg/mL (≈ 11.7 µM)

Q: And the MIC50 [8]?
A: 1 µg/mL (≈ 5.84 µM)

Q: And the MIC90 [8]?
A: 2 µg/mL (≈ 11.7 µM)

Q: And the MIC50 (Hoylesella loescheii)?
A: 0.5 µg/mL (≈ 2.92 µM)

Q: And the MIC90 (Hoylesella loescheii)?
A: 2 µg/mL (≈ 11.7 µM)

Q: And the MIC50 (Cutibacterium acnes)?
A: > 32 µg/mL

Q: What about the MIC90 (Cutibacterium acnes) of the same compound?
A: > 32 µg/mL

Q: What about the MIC50 (Actinomyces israelii) of the same compound?
A: > 32 µg/mL

Q: What about the MIC90 (Actinomyces israelii) of the same compound?
A: > 32 µg/mL

Q: And the MIC50 (Anaerococcus vaginalis)?
A: 1 µg/mL (≈ 5.84 µM)

Q: What about the MIC90 (Anaerococcus vaginalis) of the same compound?
A: 4 µg/mL (≈ 23.4 µM)

Q: And the MIC50 [9]?
A: > 32 µg/mL

Q: What about the MIC90 [9] of the same compound?
A: > 32 µg/mL

Q: What about the MIC50 (Veillonella) of the same compound?
A: 2 µg/mL (≈ 11.7 µM)

Q: What about the MIC90 (Veillonella) of the same compound?
A: 8 µg/mL (≈ 46.7 µM)

Q: What about the MIC50 (Porphyromonas somerae) of the same compound?
A: 0.5 µg/mL (≈ 2.92 µM)

Q: And the MIC90 (Porphyromonas somerae)?
A: 0.5 µg/mL (≈ 2.92 µM)

Q: What about the MIC50 (Anaerococcus octavius) of the same compound?
A: 1 µg/mL (≈ 5.84 µM)

Q: What about the MIC90 (Anaerococcus octavius) of the same compound?
A: 4 µg/mL (≈ 23.4 µM)

Q: And the MIC50 (Mogibacterium timidum)?
A: 0.5 µg/mL (≈ 2.92 µM)

Q: And the MIC90 (Mogibacterium timidum)?
A: 1 µg/mL (≈ 5.84 µM)

Q: And the MIC50 ([Clostridium] innocuum)?
A: 1 µg/mL (≈ 5.84 µM)

Q: And the MIC90 ([Clostridium] innocuum)?
A: 4 µg/mL (≈ 23.4 µM)

Q: What about the MIC50 (Propionibacterium avidum) of the same compound?
A: > 32 µg/mL

Q: And the MIC90 (Propionibacterium avidum)?
A: > 31 µg/mL

Q: What about the MIC50 (Gemella sanguinis) of the same compound?
A: 1 µg/mL (≈ 5.84 µM)

Q: What about the MIC90 (Gemella sanguinis) of the same compound?
A: 4 µg/mL (≈ 23.4 µM)

Q: What about the MIC50 (Bacteroides uniformis) of the same compound?
A: 1 µg/mL (≈ 5.84 µM)

Q: What about the MIC90 (Bacteroides uniformis) of the same compound?
A: 2 µg/mL (≈ 11.7 µM)

Q: And the MIC50 (Clostridium subterminale)?
A: 0.5 µg/mL (≈ 2.92 µM)

Q: What about the MIC90 (Clostridium subterminale) of the same compound?
A: 4 µg/mL (≈ 23.4 µM)

Q: What about the MIC50 (Clostridium hathewayi) of the same compound?
A: 0.06 µg/mL (≈ 0.351 µM)

Q: What about the MIC90 (Clostridium hathewayi) of the same compound?
A: 0.25 µg/mL (≈ 1.46 µM)

From ChEMBL document CHEMBL1255409, “In vitro activity of ceftaroline against 623 diverse strains of anaerobic bacteria” (2010)
